Activity calls are given as the source filed them. The calls are words filed in the database; no cut-off is given here.
Experiments:
MDA-MB-231 [1] = assay: Inhibition of [2,9-3H]spermidine uptake in human MDA-MB-231 cells after 15 mins by Lineweaver-Burke plot analysis; assay type: functional, cell-based
In short: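 Cells then washed three times in cold PBS and lysed in 0.1% SDS, and lysates scintillation-counted. Four substrate concentrations (0.3–3 µM) and five inhibitor concentrations (0.01–1.0 µM) plus control. Ki from slopes of Lineweaver-Burke plots against inhibitor concentration (Ki = y-intercept/slope).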

[2] = molecular target: T1, Ornithine decarboxylase (Homo sapiens) (UniProt P11926); assay: Inhibition of ornithine decarboxylase activity in human SK-MEL cells at 10 uM after 24 hrs relative to control; assay type: cell-based; parameters: scale not given: the % may be the effect or the level left
T1 sequence (whole entry): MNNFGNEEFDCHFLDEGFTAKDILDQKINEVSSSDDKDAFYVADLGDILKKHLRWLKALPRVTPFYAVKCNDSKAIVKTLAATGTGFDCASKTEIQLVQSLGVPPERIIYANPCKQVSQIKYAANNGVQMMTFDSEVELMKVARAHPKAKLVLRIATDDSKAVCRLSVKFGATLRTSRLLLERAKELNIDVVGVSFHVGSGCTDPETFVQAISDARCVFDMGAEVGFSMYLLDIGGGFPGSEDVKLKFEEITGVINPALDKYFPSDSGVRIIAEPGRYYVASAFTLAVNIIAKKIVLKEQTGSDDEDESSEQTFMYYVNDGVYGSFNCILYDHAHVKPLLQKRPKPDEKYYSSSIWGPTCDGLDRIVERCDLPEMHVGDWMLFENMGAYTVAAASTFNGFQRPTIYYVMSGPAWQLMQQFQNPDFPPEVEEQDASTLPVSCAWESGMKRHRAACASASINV
In short: (§1)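 SK-Mel human melanoma cells exposed to 10 µM agent alone for 24 h. Enzyme activity (ODC; SSAT) measured and expressed as % of untreated control.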

[3] = molecular target: Diamine acetyltransferase 1 (Homo sapiens) (UniProt P21673); assay: Inhibition of spermidine/spermine N1-acetyltransferase activity in human SK-MEL cells at 10 uM after 24 hrs relative to control; assay type: cell-based; parameters: scale not given: the % may be the effect or the level left; in short: as §1
Diamine acetyltransferase 1 (Homo sapiens), sequence (P21673 whole entry): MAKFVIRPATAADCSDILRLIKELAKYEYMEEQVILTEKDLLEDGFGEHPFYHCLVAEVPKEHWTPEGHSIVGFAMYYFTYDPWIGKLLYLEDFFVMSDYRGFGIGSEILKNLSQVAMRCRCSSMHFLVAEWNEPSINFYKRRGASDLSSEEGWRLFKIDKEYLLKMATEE

Mus musculus [4] = species on record: Mus musculus; assay: Antitumor activity against 7,12-dimethylbenz(alpha)anthracene-induced squamous cell carcinoma in FVB/N transgenic mouse model expressing K6/ODC gene assessed as tumor growth inhibition after 4 weeks; assay type: functional, organism-based
MDA-MB-231 [5] = assay: Cytotoxicity against human MDA-MB-231 cells after 6 days by MTS/PMS dye assay; details: MDA-MB-231, 144 h
Mus musculus [6] = assay: Antitumor activity against 7,12-dimethylbenz(alpha)anthracene-induced squamous cell carcinoma in FVB/N transgenic mouse model expressing K6/ODC gene assessed as tumor growth inhibition at 0.5 mg/kg, ip administered twice daily after 4 weeks; assay type: functional, organism-based; parameters: dose 0.5 mg/kg

SMILES | Ki (MDA-MB-231 [1]) [nM] | Activity [2] [%] | Activity [3] [%] | Activity (Mus musculus [4]) | IC50 (MDA-MB-231 [5]) [nM] | Activity (Mus musculus [6])
CCCCCCCCCCCCCCCC(=O)NCCCC[C@H](N)C(=O)NCCCNCCCCNCCCN | 7.5 | 46 | 40 |  |  | 
NCCCC(N)(C(=O)O)C(F)F (centres undefined) |  |  |  | Active |  | 
CCCCCCCCCCCCCCCC(=O)NCCCC[C@@H](N)C(=O)NCCCNCCCCNCCCN [AMXT-1501] | 10.5 |  |  |  | 57000 | Active
CCCCCCCC(=O)NCCCC[C@H](N)C(=O)NCCCNCCCCNCCCN |  | 110 | 40 |  |  | 

Source: ChEMBL document CHEMBL1153376, “Lipophilic lysine-spermine conjugates are potent polyamine transport inhibitors for use in combination with a polyamine biosynthesis inhibitor” (J Med Chem, 2009)
